High-throughput results deposited in PubChem by several laboratories.
An excerpt weighted towards active compounds, which were near 3.1% of everything screened.
HSP90 inh: HSP90 refolding inhibition in rabbit reticulocyte lysate. 0.91% of 290,000 active. inhibition, % at 5.6 µM. luciferase refolding luminescence, 3 h. AID 1789;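 active means inhibition above the screen-wide mean plus 3 SD, computed separately per campaign, cut at about 16% in these data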;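 further: inhibitors lower the luminescence because luciferase stays unfolded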
HSF1 inh: HSF1 inhibition | NIH3T3-HGL HSE-luciferase, MG132-induced, luminescence 8 h; hits give low values | 0.77% of 300,000 active | activity change, negative = inhibition, % at 7.5 µM (by protocol) | AID 2098;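 active means more than half of replicate wells show activity change below -50%, luminescence cut by over half; inconclusive means some wells, but at most half, below -50%; inactive means no replicate well below -50%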;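 further: luciferase reports HSF-1 transcriptional activity via heat shock element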
Tb hexokinase: T. brucei hexokinase 1 inhibition; 0.11% of 220,000 active; inhibition, % at 10 µM; recombinant TbHK1, G6PDH-coupled NADH A340;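 active means inhibition of 50% or more in the single-dose primary screen; inactive means inhibition below 50%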
HSF-1 act: increases HSF-1 driven luciferase reporter signal; NIH3T3-HGL HSF-1 luciferase reporter, MG132, 8 h; 100% = twice DMSO control signal; activation, % at 9 µM; 1.7% of 300,000 active; AID 504408;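 active means mean replicate activation of at least 50% with a set share of replicates each reaching 50%; inconclusive means only one of those two conditions met; inactive means mean below 50% and too few replicates reaching it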
HKDC1 inhibitor: HKDC1 (human) hexokinase inhibition | AID 493160 | 0.16% of 340,000 active | Q2TB90 | recombinant HKDC1, G6PDH/diaphorase resazurin coupled fluorescence | inhibition, % at 20 µM;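 active means inhibition above about 35% when tested at 20 µM, limit read from the data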
Target sequence (Q2TB90 whole entry, looked up): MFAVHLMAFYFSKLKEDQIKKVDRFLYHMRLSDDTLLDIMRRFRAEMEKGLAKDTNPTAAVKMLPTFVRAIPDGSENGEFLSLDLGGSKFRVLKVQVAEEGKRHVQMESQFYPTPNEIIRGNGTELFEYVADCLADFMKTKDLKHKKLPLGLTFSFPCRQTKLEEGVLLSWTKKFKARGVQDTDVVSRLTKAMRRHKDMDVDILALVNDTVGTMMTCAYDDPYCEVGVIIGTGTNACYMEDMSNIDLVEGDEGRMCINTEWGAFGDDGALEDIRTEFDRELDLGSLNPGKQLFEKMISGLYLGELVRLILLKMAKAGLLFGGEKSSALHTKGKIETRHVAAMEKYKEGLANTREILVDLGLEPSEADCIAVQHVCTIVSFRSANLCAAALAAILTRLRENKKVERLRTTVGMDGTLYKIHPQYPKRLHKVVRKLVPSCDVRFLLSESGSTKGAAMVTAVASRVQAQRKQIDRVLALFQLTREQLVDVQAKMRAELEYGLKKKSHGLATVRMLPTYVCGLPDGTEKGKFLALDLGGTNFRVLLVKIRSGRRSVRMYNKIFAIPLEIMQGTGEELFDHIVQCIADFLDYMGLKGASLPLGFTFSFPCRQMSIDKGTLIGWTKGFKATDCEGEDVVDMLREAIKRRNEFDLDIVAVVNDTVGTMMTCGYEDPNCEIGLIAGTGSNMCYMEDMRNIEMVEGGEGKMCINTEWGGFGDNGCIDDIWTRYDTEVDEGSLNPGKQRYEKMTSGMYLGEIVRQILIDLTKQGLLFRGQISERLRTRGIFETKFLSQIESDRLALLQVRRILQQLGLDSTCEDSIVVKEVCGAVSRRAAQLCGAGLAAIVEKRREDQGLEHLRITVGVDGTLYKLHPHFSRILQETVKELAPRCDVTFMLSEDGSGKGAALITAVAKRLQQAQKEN
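Test system: recombinant HKDC1 (HK5) hexokinase enzyme, produced in-house; Amount: enzyme 5 µg/mL final; Buffer or medium: Tris pH 8.0 buffer with MgCl2, Tween-20, BSA, BME; Reagent: glucose and ATP substrates; Doses: 20 µM test compound, 1% DMSO; Incubation: 90 min reaction incubation at room temperature, dark; Detection: resorufin fluorescence at 613 nm.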
Hsp70 act: Hsp70 transcriptional activation, primary screen | HeLa Hsp70 promoter luciferase reporter, luminescence; scaled: vehicle 0, proteasome-inhibitor control 100% | activation, % at 10 µM | 0.04% of 200,000 active;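 active means activation above the mean across all tested compounds plus 3 SD, cutoff set per campaign, cut at about 5.5% in these data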
Hits are given with their value; i = inactive; ? = inconclusive; nt = no result shown.

SMILES | HSP90 inh | HSF1 inh | Tb hexokinase | HSF-1 act | HKDC1 inhibitor | Hsp70 act
O=c1oc2ccccc2cc1-c1cn2ccccc2n1 | 56 | i | i | i | i | i
O=[N+]([O-])c1ccc(C(O)C[n+]2ccccc2)cc1 (centres undefined) | i | i | nt | i | i | nt
O=C(O)C1CSC(c2ccc3c(c2)OCO3)N1 (centres undefined) | i | -56.2 | i | i | i | nt
Cc1ccc(C(=O)O/N=C(\N)Cc2cccc3ccccc23)cc1 | i | i | nt | 64 | i | nt
COc1ccc(NC(=O)CN(C)S(=O)(=O)c2cnc[nH]2)cc1Cl | i | i | nt | i | i | nt
O=C1CC[C@@H]2C[C@@]3(C[C@@H]4CCN1[C@H]24)Nc1cc([N+](=O)[O-])ccc1NC3=NCc1ccccc1 | nt | nt | nt | nt | i | nt
NC1=NC(=O)/C(=C/c2cn(Cc3ccccc3)c3ccccc23)S1 | i | i | i | 60.2 | i | i
CCOc1ccc(/C=C2\SC(=S)N(CCC(=O)O)C2=O)cc1 | i | -60.5 | i | i | i | nt
Cc1cccc(C)c1Nc1nnc(SCc2cc([N+](=O)[O-])cc3c2OCOC3)s1 | i | i | i | 99 | i | i
Fc1cccc(F)c1/C=C/c1ccc2ccccc2n1 | i | i | i | i | i | i
CC1CC(C)CN(C(=O)c2ccc3c(=O)n(Cc4ccc5c(c4)OCO5)c(=S)[nH]c3c2)C1 (centres undefined) | i | i | i | 65.3 | i | i
NC(=NCCc1ccccc1)c1cccc([N+](=O)[O-])c1 | i | i | nt | i | i | nt
O=C(/C=C/c1c(F)cccc1Cl)Nc1nc2ccccc2[nH]1 | i | i | i | 63 | i | i
COc1ccc2nc(SCc3cccc(C)c3)nc(C)c2c1 | i | i | i | 95 | i | i
CCCCCNS(=O)(=O)c1cc2c3c(c1)CCC(=O)N3CCC2 | i | i | nt | i | i | nt
Cc1nn(Cc2ccccc2)c(C)c1CNC(=O)[C@H](C)N=C1NS(=O)(=O)c2ccccc21 | nt | nt | nt | nt | i | nt
O=C(COC(=O)c1ccc(Cl)nc1)NNC(=O)c1ccc(Br)cc1 | nt | nt | nt | nt | i | nt
CC1=CC(=O)C=C(C)C1=NOS(=O)(=O)c1ccccc1 | i | i | i | i | i | i
O=C(Nc1ccc(-c2cn3c(n2)SCC3)cc1)c1ccc2ccccc2n1 | i | i | i | i | i | i
CC[C@H](C)/C=C(C)/C=C/C(=O)Cc1cc(O)c(C)c(O)c1C=O | nt | i | i | 78 | i | nt
CC(C)(CNC(=O)/C=C/c1ccc(F)cc1)CNC(=O)/C=C/c1ccc(F)cc1 | i | i | i | 76 | i | i
CCOc1ccc(-c2nnc(-c3ccncc3)o2)cc1 | i | i | i | 52 | i | i
O=C(/C=C/c1ccco1)NC(=S)Nc1cc(-c2nc3ccccc3s2)ccc1Cl | i | nt | i | nt | i | i
Cc1ccccc1NC(=O)Cc1nc(COC(=O)c2ccc(O)cc2O)cs1 | i | i | nt | i | i | nt
O=C(/C=C/c1cccc(O)c1)c1ccc(N2CCOCC2)cc1 | i | i | i | 74 | i | nt
SMILES | HSP90 inh | HSF1 inh | Tb hexokinase | HSF-1 act | HKDC1 inhibitor | Hsp70 act
O=C(COC(=O)Cc1c(F)cccc1Cl)NC1CCS(=O)(=O)C1 (centres undefined) | nt | i | nt | i | i | nt
Cc1cc(C)cc(N=c2c([N+](=O)[O-])nn(-c3ccc4c(c3)OCCO4)n2O)c1 | i | i | i | i | i | i
COc1cc(-c2nc(-c3ccc4c(c3)-c3ccccc3S4(=O)=O)c(-c3ccccc3)[nH]2)cc(OC)c1O | i | i | i | 65.1 | i | i
CCC1=NN(C(=O)c2ccc(Br)cc2)C(O)(c2ccccc2)C1 (centres undefined) | i | i | i | i | i | i
CC(=O)OCCn1c(C)[n+](CCOC(C)=O)c2cc(Cl)c(Cl)cc21 | i | i | i | i | i | i
CCC(=O)NC(=S)Nc1ccc(S(=O)(=O)N2CCN(C)CC2)cc1 | i | i | i | 79 | i | i
Cc1cc(C(=O)CN2CCN(CC(=O)Nc3cccc(F)c3)CC2)c(C)n1C1CC1 | nt | nt | nt | nt | i | nt
O=C(Nc1ccccc1N1CCOCC1)c1cnccn1 | i | i | i | i | i | i
CC(=O)c1ccc(NC(=O)CSc2nnc(Cn3cnc4ccccc43)o2)cc1 | i | i | i | i | i | i
CCOc1ccc(/C=C/[N+](=O)[O-])c2ccccc12 | i | i | i | 76 | i | i
O=C(OCC(=O)N1CCCc2ccccc21)c1ccccc1NCCO | nt | i | nt | i | i | nt
O=C(NCc1ccccc1)c1c[nH]c2ccc(S(=O)(=O)Nc3ccc4c(c3)OCCO4)cc2c1=O | i | i | i | i | i | i
COc1ccc(S(=O)(=O)N2CCCCC2)cc1C(=O)N1CCCC1 | i | i | nt | i | i | nt
O=C(Nc1ccccc1Cl)c1ccc(S(=O)(=O)NCC2CCCO2)cc1 (centres undefined) | i | i | nt | i | i | nt
CCN(C(=O)c1cc2c(=O)[nH]c3ccc(C)cc3c2s1)c1ccccc1F | i | i | i | 57.9 | i | nt
NS(=O)(=O)c1cc2c(cc1Cl)NCNS2(=O)=O | i | -69 | i | i | i | i
C#CCOCCOCCOCCNc1nc(N2CCN(C(=O)[C@H](CC(N)=O)n3cc(C(N)[C@H](C)CC)nn3)CC2)nc(N2CCN(C(=O)[C@H](CC(N)=O)n3cc(C(N)[C@@H](C)CC)nn3)CC2)n1 (some centres undefined) | nt | nt | nt | nt | i | nt
Cc1ccc(/C=N/Nc2cccc3cccnc23)c(O)c1 | i | i | i | 68 | i | i
CC(=O)OCCn1c2nc(=O)[nH]c(=O)c-2nc2cc(C)c(C)cc21 | 20 | i | i | i | i | nt
COc1cccc(C(=O)c2c(C)c(CCC#N)n3ccccc23)c1OC | i | i | i | 180 | i | i
CCCn1c(NCc2cccc(OC)c2OC)nc2ccccc21 | i | i | i | i | i | i
CCC1(C)Cc2nc3[nH]c(=S)n(-c4ccccc4)c(=O)c3cc2CO1 (centres undefined) | i | i | i | i | i | i
O=C(CC(Nc1ccc(F)cc1)C(=O)OCC(=O)c1cccs1)c1ccccc1 (centres undefined) | i | i | i | 89 | i | i
COc1cc(NC(=O)c2cccc(S(=O)(=O)N3CCCCC3)c2)cc(OC)c1OC | nt | nt | nt | nt | i | nt
CSc1ccc(CCNC(=O)c2nn(C)c3c2CS(=O)(=O)c2ccccc2-3)cc1 | i | i | nt | 51 | i | nt
CCOC(=O)C1CCN(S(=O)(=O)CCNC(=O)c2ccc(F)cc2)CC1 | nt | i | nt | i | i | nt
O=C(N/N=C/c1ccncc1)c1cc2ccccc2cc1O | i | i | nt | 311.5 | i | nt
CS(=O)(=O)c1ncc(Cl)c(C(=O)Nc2ccc(OC(F)F)cc2)n1 | i | -91 | nt | i | i | nt
CCOC(=O)COc1ccc(/C=C/[N+](=O)[O-])c(OCC(=O)OCC)c1 | i | i | i | 197 | i | i
